How the values were obtained:
Type in all cases: functional
Mus musculus [1] = experiment: Percent increase in life span against P-388 leukemia in mice was determined at a dose of 680 mg/kg; conditions: P388
Summary of the method: (§1)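 Male B6D2F1J mice, 5 per dose group, received 10⁶ P-388 cells ip on day 0. Dosing was ip qd × 4 on days 1-4 in sterile saline, or 10% Tween 80 for the butyl thioether. Median survival times of treated (T) and untreated control (C, 10-17 mice) groups were compared: %ILS = [(T/C) − 1]100. Weights taken on days 1 and 7.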

Mus musculus [2] = experiment: Antitumor activity was determined for survival range of mice against P-388 leukemia in mice at a dose of 75 mg/kg
Summary of the method: (§2)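 Male B6D2F1J mice, 5 per dose group, implanted ip with 10⁶ P-388 leukemia cells on day 0. Drug given ip daily on days 1-4 (qd × 4) in sterile saline, or in 10% Tween 80 for the butyl thioether. Survival range recorded in days. Untreated control groups had 10-17 animals per experiment. Mice weighed on days 1 and 7.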

Mus musculus [3] = experiment: Antitumor activity was determined for survival range of mice against P-388 leukemia in mice at a dose of 680 mg/kg
Summary of the method: (§3)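 Male B6D2F1J mice implanted ip with 10⁶ P-388 cells on day 0; test agents given ip on days 1–4 (qd × 4) in sterile saline, or in 10% Tween 80 for the lipophilic thioether. Groups of 5 treated mice, with 10–17 untreated controls per experiment. Mice weighed on days 1 and 7 to give the 7-day weight change in g and %. Survival recorded in days as median and range.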

Mus musculus [4] = experiment: Percent increase in life span against P-388 leukemia in mice was determined at a dose of 85 mg/kg; conditions: P388; summary of the method: as §1
Mus musculus [5] = experiment: Antitumor activity was determined for survival range of mice against P-388 leukemia in mice at a dose of 600 mg/kg; summary of the method: as §3
Mus musculus [6] = experiment: Percent increase in life span against P-388 leukemia in mice was determined at a dose of 150 mg/kg; conditions: P388; summary of the method: as §1
L1210 = experiment: Evaluated for cytotoxicity against L1210 mouse leukemia cells; conditions: read-out: ID50 (the source's name)
Summary of the method: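 L1210 murine leukemia cells in Eagle's minimal essential medium with 15% fetal calf serum, streptomycin (100 μg/mL), penicillin (100 units/mL) and 0.05 mM 2-mercaptoethanol. Cells counted by Coulter counter after 48 h exposure. ID50 is the 50% growth-inhibitory dose. Triplicate assays, standard deviation ±10%.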

Mus musculus [7] = experiment: Antitumor activity was determined for survival range of mice against P-388 leukemia in mice at a dose of 85 mg/kg; summary of the method: as §2
Mus musculus [8] = experiment: Antitumor activity was determined for survival range of mice against P-388 leukemia in mice at a dose of 300 mg/kg; summary of the method: as §3
Mus musculus [9] = experiment: Percent increase in life span against P-388 leukemia in mice was determined at a dose of 340 mg/kg; conditions: P388; summary of the method: as §1
Mus musculus [10] = experiment: Percent increase in life span against P-388 leukemia in mice was determined at a dose of 600 mg/kg; conditions: P388; summary of the method: as §1
Mus musculus [11] = experiment: Percent increase in life span against P-388 leukemia in mice was determined at a dose of 170 mg/kg; conditions: P388; summary of the method: as §1
Mus musculus [12] = experiment: Antitumor activity was determined for average weight on day 1 against P-388 leukemia in mice at a dose of 340 mg/kg
Summary of the method: (§4)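 Male B6D2F1J mice, groups of 5, inoculated ip with 10⁶ P-388 cells on day 0. Drug given ip on days 1-4 (qd × 4) in sterile saline, or in 10% Tween 80 for the poorly water-soluble thioether. Average weight per mouse recorded on day 1, with reweighing on day 7 for percent weight change. Untreated control groups had 10-17 animals per experiment.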

Mus musculus [13] = experiment: Antitumor activity was determined for average weight on day 1 against P-388 leukemia in mice at a dose 150 of mg/kg
Summary of the method: (§5)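 Male B6D2F1J mice given 10⁶ P-388 cells ip on day 0, then treated ip once daily on days 1-4 (qd × 4), 5 mice per dose group. Compounds dosed in sterile saline, except one lipophilic thioether given in 10% Tween 80. Mice weighed on days 1 and 7; mean weight per mouse on day 1 and 7-day weight change reported in g and as percent.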

Mus musculus [14] = experiment: Antitumor activity was determined for 7-day average percent weight change against P-388 leukemia in mice at a dose of 300 mg/kg; summary of the method: as §5
Mus musculus [15] = experiment: Antitumor activity was determined for survival range of mice against P-388 leukemia in mice at a dose of 150 mg/kg; summary of the method: as §3
Mus musculus [16] = experiment: Antitumor activity was determined for average 7-day weight change against P-388 leukemia in mice at a dose of 170 mg/kg; summary of the method: as §5
Mus musculus [17] = experiment: Antitumor activity was determined for 7-day average percent weight change against P-388 leukemia in mice at a dose of 85 mg/kg; summary of the method: as §5
Mus musculus [18] = experiment: Antitumor activity was determined for median survival of mice against P-388 leukemia in mice at a dose of 340 mg/kg; summary of the method: as §3
Mus musculus [19] = experiment: Antitumor activity was determined for average 7-day weight change against P-388 leukemia in mice at a dose of 340 mg/kg; summary of the method: as §5
Mus musculus [20] = experiment: Antitumor activity was determined for median survival of mice against P-388 leukemia in mice at a dose of 75 mg/kg; summary of the method: as §3
Mus musculus [21] = experiment: Antitumor activity was determined for 7-day average percent weight change against P-388 leukemia in mice at a dose of 150 mg/kg; summary of the method: as §5
Mus musculus [22] = experiment: Percent increase in life span against P-388 leukemia in mice was determined at a dose of 75 mg/kg; conditions: P388; summary of the method: as §1
Mus musculus [23] = experiment: Antitumor activity was determined for average 7-day weight change against P-388 leukemia in mice at a dose of 600 mg/kg; summary of the method: as §5
Mus musculus [24] = experiment: Antitumor activity was determined for 7-day average percent weight change against P-388 leukemia in mice at a dose of 600 mg/kg; summary of the method: as §5
Mus musculus [25] = experiment: Antitumor activity was determined for survival range of mice against P-388 leukemia in mice at a dose of 170 mg/kg; summary of the method: as §3
Mus musculus [26] = experiment: Antitumor activity was determined for median survival of mice against P-388 leukemia in mice at a dose of 170 mg/kg; summary of the method: as §3
Mus musculus [27] = experiment: Antitumor activity was determined for average 7-day weight change against P-388 leukemia in mice at a dose of 150 mg/kg; summary of the method: as §5
Mus musculus [28] = experiment: Antitumor activity was determined for average weight on day 1 against P-388 leukemia in mice at a dose of 170 mg/kg; summary of the method: as §4
Mus musculus [29] = experiment: Antitumor activity was determined for 7-day average percent weight change against P-388 leukemia in mice at a dose of 340 mg/kg; summary of the method: as §5
Mus musculus [30] = experiment: Antitumor activity was determined for average 7-day weight change against P-388 leukemia in mice at a dose of 75 mg/kg; summary of the method: as §5
Mus musculus [31] = experiment: Antitumor activity was determined for 7-day average percent weight change against P-388 leukemia in mice at a dose of 170 mg/kg; summary of the method: as §5
Mus musculus [32] = experiment: Antitumor activity was determined for median survival of mice against P-388 leukemia in mice at a dose of 85 mg/kg; summary of the method: as §3
Mus musculus [33] = experiment: Antitumor activity was determined for average weight on day 1 against P-388 leukemia in mice at a dose of 85 mg/kg; summary of the method: as §4
Mus musculus [34] = experiment: Antitumor activity was determined for average weight on day 1 against P-388 leukemia in mice at a dose of 600 mg/kg; summary of the method: as §4
Mus musculus [35] = experiment: Antitumor activity was determined for 7-day average percent weight change against P-388 leukemia in mice at a dose of 75 mg/kg; summary of the method: as §5

Which results are given for CC[C@H]1OC(n2cc(F)c(=O)[nH]c2=O)[C@H](O)[C@@H]1O (stereo partly specified)?
ILS at 680 mg/kg (Mus musculus [1]): 54%; Survival range (Mus musculus [2]): 14; Survival range (Mus musculus [3]): 16; ILS at 85 mg/kg (Mus musculus [4]): 18%; Survival range (Mus musculus [5]): 17; ILS at 150 mg/kg (Mus musculus [6]): 54%; IC50 (L1210): 19 µM; Survival range (Mus musculus [7]): 13; Survival range (Mus musculus [8]): 17; ILS at 340 mg/kg (Mus musculus [9]): 45%; ILS at 600 mg/kg (Mus musculus [10]): 63%; ILS at 170 mg/kg (Mus musculus [11]): 27%; Average weight (Mus musculus [12]): 27.8 g mouse-1; Average weight (Mus musculus [13]): 25.8 g mouse-1; Weight change (Mus musculus [14]): 3%; Survival range (Mus musculus [15]): 15; Average weight (Mus musculus [16]): 1.6 g mouse-1; Weight change (Mus musculus [17]): 5%; Survival median (Mus musculus [18]): 16; Average weight (Mus musculus [19]): 1.4 g mouse-1; Survival median (Mus musculus [20]): 15; Weight change (Mus musculus [21]): 7%; ILS at 75 mg/kg (Mus musculus [22]): 36%; Average weight (Mus musculus [23]): -2.4 g mouse-1; Weight change (Mus musculus [24]): -10%; Survival range (Mus musculus [25]): 13; Survival median (Mus musculus [26]): 14; Average weight (Mus musculus [27]): 1.8 g mouse-1; Average weight (Mus musculus [28]): 26.4 g mouse-1; Weight change (Mus musculus [29]): 5%; Average weight (Mus musculus [30]): 2 g mouse-1; Weight change (Mus musculus [31]): 6%; Survival median (Mus musculus [32]): 13; Average weight (Mus musculus [33]): 26.2 g mouse-1; Average weight (Mus musculus [34]): 23.2 g mouse-1; Weight change (Mus musculus [35]): 9%

Reference: ChEMBL document CHEMBL1122125, “Synthesis and in vivo antitumor activity of potential 5-fluorouracil prodrugs” (1982)
